pIC50: −log10 of the molar value. The source made the active and inactive calls. No cut-off for these calls is given here.
Tests used:
[1] = system: Trypanosoma cruzi; test: […] activity against Trypanosoma cruzi infected in human MRC-5 cells by luciferase reporter gene assay; format: functional, cell-based; details: MRC5
Outline: (§1)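 Run at LMPH as IC50 determinations. L. infantum was grown in primary peritoneal mouse macrophages and T. cruzi on human lung fibroblasts (MRC-5). Each value is the mean of at least two independent determinations, run alongside MRC-5 and macrophage cytotoxicity tests.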

[2] = system: Leishmania infantum; test: Antileishmanial activity against Leishmania infantum infected in primary peritoneal mouse macrophages by luciferase reporter gene assay; format: functional; outline: as §1
[3] = Apparent permeability from basolateral to apical side in human Caco2 cells after 150 mins by LC-MS/MS analysis; format: ADME, cell-based; details: Caco-2
[4] = Apparent permeability from apical to basolateral side in human Caco2 cells after 150 mins by LC-MS/MS analysis; format: ADME, cell-based; details: Caco-2
[5] = system: Mycobacterium tuberculosis; test: Antitubercular activity against Mycobacterium tuberculosis infected in BALB/c mouse assessed as reduction in bacterial burden at 100 mg/kg, po qd administered every 5 days a week for 3 weeks; format: functional, organism-based
Outline: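 Acute infection model in BALB/c mice: dosing at 100 mg/kg daily, 5 days a week for 3 weeks, starting day 11 after infection. Read-out is CFU reduction in treated mice, usually reported as a ratio of mean CFU reduction versus mice given the reference nitroimidazole.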

[6] = Extrapolated AUCinfinity in swiss albino mouse plasma at 40 mg/kg, po by LC-MS/MS analysis

Question: With `O=[N+]([O-])c1cn2c(n1)OC(COc1ccc(-c3ccc(F)cc3)cc1)CC2` (stereo not drawn) as the molecule, how does the pIC50 [1] read?
Answer: The pIC50 was 7.20.

Question: With `O=[N+]([O-])c1cn2c(n1)OC(COc1ccc(-c3ccc(F)nc3)nc1)CC2` (stereo not drawn) as the molecule, how does the pIC50 [2] read?
Answer: The pIC50 was < 4.19.

Question: With `O=[N+]([O-])c1cn2c(n1)OC(COc1ccc(OC(F)(F)F)cc1)CC2` (stereo not drawn) as the molecule, how does the pIC50 [1] read?
Answer: The pIC50 was 7.21.

Question: Which results are given for `C[C@]1(COc2ccc(OC(F)(F)F)cc2)Cn2cc([N+](=O)[O-])nc2O1`?
Answer: Papp B→A at […] [3]: 247 nm/s; Papp A→B at […] [4]: 226 nm/s

Question: For `O=[N+]([O-])c1cn2c(n1)OC[C@@H](OCc1ccc(OC(F)(F)F)cc1)C2`, which Activity [5] is on record?
Answer: The Activity was “Active”.

Question: Which Activity [5] does the source give for `C[C@]1(COCc2ccc(-c3ccc(OC(F)(F)F)cc3)cc2)CCn2cc([N+](=O)[O-])nc2O1` here?
Answer: Its Activity is “Active”.

Question: For `O=[N+]([O-])c1cn2c(n1)OC(COCc1ccc(-c3ccc(OC(F)(F)F)cc3)cc1)CC2` (stereo not drawn), which AUC(0-inf) [6] is on record?
Answer: Its AUC(0-inf) is 47.1 µg·h/mL.
